Source: the M2OR odorant receptor database

Assays:
Conditions in all cases: stereoisomer not certain
[1] = molecular target: T1, OR1F12P (Homo sapiens) (UniProt Q8NHA8)
T1 sequence (whole entry): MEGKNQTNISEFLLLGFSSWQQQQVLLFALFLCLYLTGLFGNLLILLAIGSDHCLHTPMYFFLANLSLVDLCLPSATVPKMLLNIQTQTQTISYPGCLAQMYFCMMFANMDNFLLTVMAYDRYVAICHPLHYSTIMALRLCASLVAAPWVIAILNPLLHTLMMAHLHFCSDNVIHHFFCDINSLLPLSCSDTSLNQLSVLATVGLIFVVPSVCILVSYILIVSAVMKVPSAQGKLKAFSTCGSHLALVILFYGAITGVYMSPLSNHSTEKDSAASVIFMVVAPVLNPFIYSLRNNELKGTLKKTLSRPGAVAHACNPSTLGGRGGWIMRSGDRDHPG
How it was run: (§1)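 Assay methods differ from source to source, frequently being transient luciferase assays in mammalian cell lines. For each receptor–molecule pair, the label responsive (active) applies when the original authors judged the measured signal statistically different from baseline, and non-responsive (inactive) applies otherwise.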

[2] = molecular target: T2, OR1G1 (Homo sapiens) (UniProt P47890)
T2 sequence (whole entry): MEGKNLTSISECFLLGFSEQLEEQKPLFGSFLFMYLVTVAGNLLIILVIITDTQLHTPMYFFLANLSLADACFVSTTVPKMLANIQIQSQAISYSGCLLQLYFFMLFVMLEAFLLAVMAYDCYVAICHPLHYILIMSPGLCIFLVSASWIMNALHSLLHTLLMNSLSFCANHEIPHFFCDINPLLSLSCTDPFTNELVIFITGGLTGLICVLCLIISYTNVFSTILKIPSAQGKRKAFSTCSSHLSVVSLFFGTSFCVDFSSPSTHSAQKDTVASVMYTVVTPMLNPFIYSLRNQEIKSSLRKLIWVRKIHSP
How it was run: as §1

[3] = molecular target: T3, OR1I1 (Homo sapiens) (UniProt O60431)
T3 sequence (whole entry): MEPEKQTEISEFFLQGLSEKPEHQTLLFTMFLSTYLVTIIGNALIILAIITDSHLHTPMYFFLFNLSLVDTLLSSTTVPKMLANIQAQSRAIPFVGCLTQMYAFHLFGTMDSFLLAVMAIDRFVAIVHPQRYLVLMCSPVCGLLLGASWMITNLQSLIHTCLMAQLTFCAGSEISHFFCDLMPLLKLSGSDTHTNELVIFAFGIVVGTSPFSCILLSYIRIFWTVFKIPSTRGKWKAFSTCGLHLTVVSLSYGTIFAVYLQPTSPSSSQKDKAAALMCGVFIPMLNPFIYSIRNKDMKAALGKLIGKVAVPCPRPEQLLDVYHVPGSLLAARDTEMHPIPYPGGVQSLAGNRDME
How it was run: as §1

[4] = molecular target: T4, OR1J1 (Homo sapiens) (UniProt Q8NGS3)
T4 sequence (whole entry): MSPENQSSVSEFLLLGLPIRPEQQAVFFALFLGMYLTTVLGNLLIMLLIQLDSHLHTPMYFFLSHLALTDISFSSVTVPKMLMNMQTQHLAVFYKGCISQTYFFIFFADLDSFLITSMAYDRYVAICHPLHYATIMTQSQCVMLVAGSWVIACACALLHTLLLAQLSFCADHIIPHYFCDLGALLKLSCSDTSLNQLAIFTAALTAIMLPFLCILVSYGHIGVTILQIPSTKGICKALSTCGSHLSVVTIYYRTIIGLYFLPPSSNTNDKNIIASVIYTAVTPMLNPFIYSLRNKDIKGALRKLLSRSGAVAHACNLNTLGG
How it was run: as §1

[5] = molecular target: T5, OR1K1 (Homo sapiens) (UniProt Q8NGR3)
T5 sequence (whole entry): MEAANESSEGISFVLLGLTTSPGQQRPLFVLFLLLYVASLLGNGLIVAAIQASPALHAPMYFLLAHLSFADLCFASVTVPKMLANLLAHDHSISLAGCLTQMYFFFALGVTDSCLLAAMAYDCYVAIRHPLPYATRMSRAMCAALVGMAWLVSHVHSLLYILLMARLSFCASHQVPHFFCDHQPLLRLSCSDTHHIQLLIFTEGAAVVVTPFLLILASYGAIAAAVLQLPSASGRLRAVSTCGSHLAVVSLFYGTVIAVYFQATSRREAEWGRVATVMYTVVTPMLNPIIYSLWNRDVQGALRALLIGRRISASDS
How it was run: as §1

[6] = molecular target: T6, OR1L1 (Homo sapiens) (UniProt Q8NH94)
T6 sequence (whole entry): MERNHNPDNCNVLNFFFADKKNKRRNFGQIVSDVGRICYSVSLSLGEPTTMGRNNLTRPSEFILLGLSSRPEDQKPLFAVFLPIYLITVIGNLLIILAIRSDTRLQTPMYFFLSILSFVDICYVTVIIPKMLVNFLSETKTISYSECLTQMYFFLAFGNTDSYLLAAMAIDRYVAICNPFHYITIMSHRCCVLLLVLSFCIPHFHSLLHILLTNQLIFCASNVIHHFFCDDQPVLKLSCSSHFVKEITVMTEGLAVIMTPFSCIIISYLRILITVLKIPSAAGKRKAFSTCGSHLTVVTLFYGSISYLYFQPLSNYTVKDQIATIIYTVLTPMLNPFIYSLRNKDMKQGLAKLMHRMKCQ
How it was run: as §1

[7] = molecular target: T7, OR1L3 (Homo sapiens) (UniProt Q8NH93)
T7 sequence (whole entry): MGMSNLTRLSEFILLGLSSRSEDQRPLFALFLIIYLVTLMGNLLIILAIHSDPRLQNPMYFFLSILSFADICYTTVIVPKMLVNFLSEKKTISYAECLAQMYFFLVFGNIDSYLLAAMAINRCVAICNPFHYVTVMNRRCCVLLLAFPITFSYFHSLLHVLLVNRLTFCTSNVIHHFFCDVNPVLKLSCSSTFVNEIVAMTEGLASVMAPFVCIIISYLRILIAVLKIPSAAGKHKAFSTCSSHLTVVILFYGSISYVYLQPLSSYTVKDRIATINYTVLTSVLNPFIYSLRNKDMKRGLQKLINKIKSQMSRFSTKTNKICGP
How it was run: as §1

[8] = molecular target: T8, OR1L4 (Homo sapiens) (UniProt Q8NGR5)
T8 sequence (whole entry): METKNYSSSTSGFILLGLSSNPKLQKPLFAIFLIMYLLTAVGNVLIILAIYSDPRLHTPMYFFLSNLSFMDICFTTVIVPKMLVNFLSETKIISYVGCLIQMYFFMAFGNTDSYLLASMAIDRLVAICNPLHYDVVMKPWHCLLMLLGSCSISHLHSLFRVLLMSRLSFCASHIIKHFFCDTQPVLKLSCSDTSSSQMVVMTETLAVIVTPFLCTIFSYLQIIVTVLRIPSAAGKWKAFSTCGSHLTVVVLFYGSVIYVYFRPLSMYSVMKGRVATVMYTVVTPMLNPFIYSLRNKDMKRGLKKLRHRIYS
How it was run: as §1

[9] = molecular target: T9, OR1L6 (Homo sapiens) (UniProt Q8NGR2)
T9 sequence (whole entry): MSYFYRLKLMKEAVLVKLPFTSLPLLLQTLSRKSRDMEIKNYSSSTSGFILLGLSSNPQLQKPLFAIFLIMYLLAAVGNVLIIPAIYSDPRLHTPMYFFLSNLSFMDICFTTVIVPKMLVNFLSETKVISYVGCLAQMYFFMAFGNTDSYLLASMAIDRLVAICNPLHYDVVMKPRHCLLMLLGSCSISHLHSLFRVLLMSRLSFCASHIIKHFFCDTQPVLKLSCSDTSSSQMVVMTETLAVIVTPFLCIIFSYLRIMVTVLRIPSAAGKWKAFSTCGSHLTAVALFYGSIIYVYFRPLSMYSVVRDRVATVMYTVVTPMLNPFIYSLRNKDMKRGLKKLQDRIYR
How it was run: as §1

[10] = molecular target: T10, OR1L8 (Homo sapiens) (UniProt Q8NGR8)
T10 sequence (whole entry): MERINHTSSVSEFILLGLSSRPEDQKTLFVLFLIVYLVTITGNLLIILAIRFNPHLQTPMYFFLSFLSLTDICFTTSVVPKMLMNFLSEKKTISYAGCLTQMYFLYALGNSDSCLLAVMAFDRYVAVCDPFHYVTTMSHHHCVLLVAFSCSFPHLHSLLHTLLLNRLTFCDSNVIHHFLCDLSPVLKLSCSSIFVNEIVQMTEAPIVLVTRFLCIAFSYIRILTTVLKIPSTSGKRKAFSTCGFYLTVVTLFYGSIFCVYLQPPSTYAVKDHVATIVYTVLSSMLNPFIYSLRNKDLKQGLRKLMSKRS
How it was run: as §1

[11] = molecular target: T11, OR1M1 (Homo sapiens) (UniProt Q8NGA1)
T11 sequence (whole entry): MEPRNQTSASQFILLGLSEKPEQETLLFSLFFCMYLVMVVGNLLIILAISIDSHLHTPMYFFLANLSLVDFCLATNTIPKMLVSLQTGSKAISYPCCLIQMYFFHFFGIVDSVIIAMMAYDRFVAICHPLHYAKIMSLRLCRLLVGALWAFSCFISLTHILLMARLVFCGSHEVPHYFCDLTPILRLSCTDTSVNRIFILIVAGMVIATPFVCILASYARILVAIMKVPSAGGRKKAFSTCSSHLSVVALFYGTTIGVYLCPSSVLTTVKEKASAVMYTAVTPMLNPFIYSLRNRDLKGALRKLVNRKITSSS
How it was run: as §1

[12] = molecular target: T12, OR1N1 (Homo sapiens) (UniProt Q8NGS0)
T12 sequence (whole entry): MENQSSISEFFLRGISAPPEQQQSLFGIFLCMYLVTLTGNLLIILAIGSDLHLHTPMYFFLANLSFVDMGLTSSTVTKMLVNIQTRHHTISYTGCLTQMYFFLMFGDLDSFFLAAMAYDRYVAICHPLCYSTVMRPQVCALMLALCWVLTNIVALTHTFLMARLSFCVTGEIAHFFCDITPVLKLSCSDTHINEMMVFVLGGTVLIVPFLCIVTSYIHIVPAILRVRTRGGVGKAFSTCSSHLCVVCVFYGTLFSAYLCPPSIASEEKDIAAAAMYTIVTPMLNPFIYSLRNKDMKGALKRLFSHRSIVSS
How it was run: as §1

Measured: odorant receptor agonist call

CC(=O)c1c(C)c([N+](=O)[O-])c(C(C)(C)C)c([N+](=O)[O-])c1C
inactive: all assays above
